Most compounds without a hit are left out; they make up all but 3.5% or so of the library.
RGS4 inh: RGS4 inhibitors, primary screen, cell-based, HEK293 M3R inducible RGS4, calcium flux; Regulator of G-protein signaling 4 (Homo sapiens), P49798; Fluo-4 calcium flux; active compounds read high; triggered by carbachol at its EC20; B-score at 10 µM; 310,000 compounds, 0.45% hits; AID 463165, 2010;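 active = B-score, a plate-corrected calcium signal, over three deviations above library mean, with baseline fluorescence within five deviations of library mean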;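 note: RGS4 expression induced by doxycycline in cells with stable M3 receptor; B-score is computed from the integrated fluorescence ratio over baseline after carbachol; higher B-score means a larger calcium signal and so more RGS4 inhibition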
Target sequence (P49798 whole entry, looked up): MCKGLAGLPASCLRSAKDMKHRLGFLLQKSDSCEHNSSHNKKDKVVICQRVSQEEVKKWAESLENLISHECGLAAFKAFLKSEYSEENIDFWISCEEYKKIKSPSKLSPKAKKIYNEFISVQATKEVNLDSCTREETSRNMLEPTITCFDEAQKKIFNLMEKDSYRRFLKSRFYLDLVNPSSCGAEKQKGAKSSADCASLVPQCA
RGS4 act: RGS4 potentiators or activators, primary screen, cell-based, HEK293 M3R inducible RGS4, calcium flux | carbachol calcium flux Fluo4; active compounds read low | B-score at 10 µM | 310,000 compounds, 0.92% hits | AID 463111, 2010;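 active = B-score of the integrated calcium signal more than 4 SD below the library mean, with starting fluorescence not abnormally high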;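 note: negative B-score means reduced calcium response which marks RGS4 activation or potentiation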
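Reagent: ECmax carbachol challenge; Test system: M3R-expressing HEK293 line, RGS4 induced by doxycycline; Schedule: overnight RGS4 induction, 30 min dye load 37 °C, 20 min compound RT; Detection: calcium dye Fluo4 fluorescence; Read-out: Agonist-evoked peak-minus-minimum fluorescence over baseline, integrated ratio, B score.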
MrgX1 antagonist: antagonists of human MrgX1 receptor, primary screen, HEK293 cells, Fluo-4 calcium flux; Mas-related G-protein coupled receptor member X1 (Homo sapiens), Q96LB2; BAM8-22 antagonism; active compounds read low; B-score at 10 µM; 310,000 compounds, 1.3% hits; AID 588676, 2011;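 active = calcium-response B-score plate-corrected more than 3 library SD below zero, starting fluorescence within 5 deviations, no agonist response on first addition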;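 note: peak minus trough fluorescence over baseline after final BAM8-22 challenge near maximal dose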
Target sequence (Q96LB2 whole entry, looked up): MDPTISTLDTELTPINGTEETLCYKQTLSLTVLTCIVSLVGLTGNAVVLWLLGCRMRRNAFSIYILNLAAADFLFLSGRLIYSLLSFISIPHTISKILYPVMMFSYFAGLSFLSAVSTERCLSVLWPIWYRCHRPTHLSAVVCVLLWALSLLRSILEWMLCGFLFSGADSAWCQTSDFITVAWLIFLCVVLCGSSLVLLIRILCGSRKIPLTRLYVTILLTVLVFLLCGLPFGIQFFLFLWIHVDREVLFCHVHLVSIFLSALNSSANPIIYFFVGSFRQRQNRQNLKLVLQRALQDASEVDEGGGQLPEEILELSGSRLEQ
MrgX1 ag: agonists of human MrgX1 receptor, primary screen, HEK293 cells, Fluo-4 calcium flux. Mas-related G-protein coupled receptor member X1 (Homo sapiens), Q96LB2. Fluo-4 calcium fluorescence, agonist mode; active compounds read high. B-score at 10 µM. 310,000 compounds, 0.44% hits;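 active = calcium response B-score plate-corrected fluorescence ratio at least 3 library SD, with starting fluorescence B-score inside 5 SD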
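Test system: Stable human MrgX1 HEK293 cell line | Schedule: Overnight plating before 1 h dye loading | Read-out basis: Baseline-normalised fluorescence change ratio, B-scored | Detection: Kinetic calcium dye fluorescence, Fluo-4 NW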
MrgX1 allo act: positive allosteric modulators of MrgX1, primary screen, HEK293 cells, Fluo-4 calcium flux; Mas-related G-protein coupled receptor member X1 (Homo sapiens), Q96LB2; FDSS; active compounds read high; B-score at 10 µM; 310,000 compounds, 0.63% hits; AID 588675, 2011;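 active = plate-corrected calcium response at least 3 library SD above typical, normal starting fluorescence, not activating the receptor alone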;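 note: compound read alongside a low EC10 to EC30 dose of BAM8-22 agonist; peak minus trough fluorescence over baseline measured at the second addition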
* hit, by the source's call; i = inactive; . = no result shown.

SMILES	RGS4 inh	RGS4 act	MrgX1 antagonist	MrgX1 ag	MrgX1 allo act
CCN(NC(=O)C(O)(c1ccc(F)cc1)c1ccc(F)cc1)C(=O)c1ccccc1	i	i	-5.8*	i	i
COC(=O)c1c(-c2ccc(OC)cc2)oc2ccc(-c3ccc(OC)nc3)cc12	i	i	i	i	i
CCOc1ccc(/C=C2/SC(=O)NC2=S)cc1	i	i	i	32*	i
N#Cc1nccnc1S(=O)(=O)c1cccs1	i	-7.8*	i	i	i
O=C(COc1ccc2ccccc2c1)Nc1ccc(S(=O)(=O)N2CCCCCC2)cc1	i	i	i	i	i
COc1ccc(CNC(=O)c2cccnc2)cc1	i	i	i	i	i
Cc1ccc(NS(=O)(=O)c2cccc(C(=O)N/N=C/c3ccc4c(c3)OCCO4)c2)c(C)c1	i	i	i	i	i
N#C/C(=C(/O)CCl)c1nc(-c2ccccc2)cs1	i	i	-6.1*	i	i
C/C(=C\C(=O)c1ccc(Br)cc1)Nc1cccc(Cl)c1	i	-8.1*	i	i	i
C=CCn1c(Sc2ncc([N+](=O)[O-])s2)n[nH]c1=O	i	-8*	-9.2*	i	i
COc1ccccc1CNC(=O)CCCc1nnc2n(C)c(=O)c3sccc3n12	i	i	i	i	i
COc1ccc2nc(C)cc(N/N=C/c3cccc(OC)c3O)c2c1	i	-11*	i	i	i
CC(C)(C)C(=O)COC(=O)c1c2c(nc3ccccc13)CCC2	i	i	i	i	i
Cc1c(C(=O)Oc2cc(N)n(S(C)(=O)=O)n2)cccc1[N+](=O)[O-]	i	i	i	i	6.7*
CCCOc1ccc(S(=O)(=O)n2cc(F)c(=O)[nH]c2=O)cc1	i	i	i	i	7.9*
COc1ccc(C(=O)CC(=O)C(=O)Nc2ccc(Cl)cc2)cc1	i	i	i	i	i
CC(=O)c1ccc(OCc2cc(C(=O)N3CC4C[C@@H]5CC3C[C@H](C4)C5)no2)cc1	i	i	i	i	i
COc1ccccc1C(=O)NC(CCSC)C(=O)OC(C)C(N)=O (stereo not given)	i	i	i	i	12*
CCCC1=NN2C(=N)/C(=C\c3ccc(SCc4ccco4)o3)C(=O)N=C2S1	i	i	i	31*	i
CCc1ccc(OCC(=O)NNC(=S)NC(=O)C2CCCCC2)c(Br)c1	i	i	-8.9*	i	i
CC(C)(C)c1ccc(-n2ncc3c2CCCC3NC(=O)CCN2CCCCC2=O)cc1 (stereo not given)	i	i	i	i	i
O=C(c1ccc(S(=O)(=O)N2CCCC2)cc1)N1CCCCC1	i	i	i	i	i
C#CCN1C(=O)S/C(=C/C=C/c2ccc(N(C)C)cc2)C1=O	.	.	-5.3*	i	i
Cc1c(C(=O)NCCCN2CCOCC2)sc2nc(-c3ccccc3)cn12	i	i	-7.3*	i	i
Fc1ccc2c(c1)Sc1ccc(Cl)cc1CC2N1CCN(CCC2OCCO2)CC1 (stereo not given)	i	-7.3*	i	i	i
SMILES	RGS4 inh	RGS4 act	MrgX1 antagonist	MrgX1 ag	MrgX1 allo act
COc1ccccc1N1C(=N)S/C(=C\c2ccc(-c3ccccc3C(=O)O)o2)C1=O	i	i	i	i	11*
Cc1cccc(NC(=O)C2CCN(C(=O)c3ccc(Cl)cc3)CC2)n1	i	i	i	i	i
COc1cc(/C=C/C(=O)NCCc2ccc(S(N)(=O)=O)cc2)ccc1OCC#N	i	i	i	i	12*
COc1ccc(OCC(=O)N2CCN(C(=O)COc3ccc(Br)cc3)CC2)cc1	i	i	-4.8*	i	i
CC1(C)OC1COc1c2ccoc2cc2oc(=O)ccc12 (stereo not given)	i	i	i	i	i
COc1ccc(-c2[nH]ncc2CN2CCN(c3ccc(F)cc3)CC2)cc1	i	i	i	i	i
CCc1nnc(N/N=C/c2ccc(N3CCC(C)CC3)c([N+](=O)[O-])c2)n1N	i	i	i	i	i
O=C1NC(=Nc2ccccc2Cl)S/C1=C\c1ccc(C(=O)O)cc1	i	i	i	i	i
CC(C)c1ccc(OCC(=O)NC2=NCCS2)cc1	i	i	i	i	i
Cc1ccc(NC(=O)CO/N=C/c2ccc(N(C)C)cc2)cc1	i	i	-4.8*	i	i
N#Cc1c(N)n(-c2ccccc2)c(=O)c2cc([N+](=O)[O-])ccc12	i	i	i	i	i
CCN(CC)c1ccc(/C=C(\C#N)C(=O)c2ccc(Br)cc2)cc1	i	i	i	30*	i
Cc1ccc(C(CC(=O)c2ccc(Cl)cc2)C(=O)O)cc1 (stereo not given)	i	i	i	i	i
CC(OC(=O)c1ccco1)C(=O)NCc1ccc2c(c1)OCO2 (stereo not given)	i	i	i	i	i
COCCN(C(=O)COC(=O)CCOc1cccc(C)c1)c1c(N)n(Cc2ccccc2)c(=O)[nH]c1=O	i	i	i	i	i
COC(=O)C(C)Oc1ccc2c(c1)O/C(=C\c1ccco1)C2=O (stereo not given)	i	-9.1*	i	i	i
C=CCN=c1scc(-c2ccccc2)n1/N=C/c1ccccn1	i	i	i	i	14*
CCOC(=O)C(C)CC(C)C(=O)N1CCOCCOCCN(C(=O)C(C)CC(C)C(=O)OCC)CCOCC1 (stereo not given)	i	i	i	i	i
CC1(C)CC(=O)C(C2C3=C(CC(C)(C)CC3=O)Oc3ccc4ccccc4c32)C(=O)C1 (stereo not given)	i	i	i	40*	i
CC1CC(C)CN(CCCNC(=O)c2cc3c(=O)[nH]c4ccccc4c3n2C)C1 (stereo not given)	i	i	i	i	i
CCN(Cc1ccccc1)C(=O)c1cccc(S(=O)(=O)N2CCN(Cc3ccccc3)CC2)c1	i	i	i	i	i
CN(C)S(=O)(=O)c1ccc(S(=O)(=O)NCc2cccs2)cc1	i	i	i	i	i
C=C(C)COc1ccc2c(CC)cc(=O)oc2c1	i	i	i	i	i
O=C(CN1N=C(c2ccc(Cl)cc2)CCC1=O)NCc1cccnc1	i	i	i	i	i
CCN(CC)CCCNC(=O)c1ccc2c(SCC(=O)O)c3c(nc2c1)CCC3	i	i	i	i	i

Screens (PubChem BioAssay)
